These results are taken from PMC11494403 (Nature plants, 2024).

One experiment has as its system root. Conditions: RALF1-induced; cited from earlier work.
The subject of another experiment is RHs. The settings on record: 2 day exposure to exogenous RALF1; cited from earlier work.
A short description of experiment [1]: MST, binding to Alexa Fluor 647-labelled oligogalacturonide OG7–13^647. The settings on record: relative to wild-type RALF22. The method in brief:
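Wild-type or mutant peptide, titrated from 200µM, against 40nM Alexa Fluor 647-labelled, fully demethylesterified 7-13mer oligogalacturonide. Incubated 10min at RT, then thermophoresis on a Monolith NT.115 at medium MST power and 80% LED excitation. Data kept only at S/N >5 with no aggregation or ligand-induced initial fluorescence change. Kd averaged over 3 independent experiments.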

Take “RALF1: exogenous RALF1 peptide of an earlier study (ATTKYISYQSLKRNSVPCSRRGASYYNCQNGAQANPYSRGCSKIARCRS; Protein RALF-like 1; UniProt Q9SRY3 72-120, looked up)”: the root growth entry in the experiment with root was “root growth inhibition”. In addition, in the experiment with RHs, the root hair length entry is “longer RHs”.

For the substance “AQKKYISYGAMARNSVPCSARGASYYNCQAGAQANPYSRGCSTITRCRR [RALF22^R82A,R90A,R100A]”, in experiment [1], the “fold reduction in affinity for OG7–13^647” value is reported as 5.2 fold.
